Laboratory results published in ChEMBL document CHEMBL5303300, “EUbOPEN Chemogenomics Library - Multiplex” (2023).
Several values for one entry are separate records, joined by “and”; a condition that tells them apart may be missing. Equal values may be shown once.

Key:
[1] = system: HEK-293T; test: Multiplex assay against HEK293T; format: toxicity, cell-based; conditions: human, number of replicates 2
Outline: (§1)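 Per cents of healthy-nucleus cells form the tubulin, mitochondrial-mass and membrane-permeability phenotype values. Live cells were stained at seeding with Hoechst33342, BioTracker Green Microtubule Cytoskeleton Dye, MitoTracker Red and Annexin V Alexa Fluor 680. After compound addition they were imaged on a CQ1 microscope at 37°C and 5% CO2, and CellPathfinder machine-learning gating split them into Hoechst high-intensity objects or normal cells, normal cells into healthy, pyknosed or fragmented nuclei, and pyknosed cells into mitotic or apoptotic.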

[2] = system: U2OS; test: Multiplex assay against U2OS; format: toxicity, cell-based; conditions: human, number of replicates 2; outline: as §1
[3] = 24 h, 1 µM, compound concentration 1 uM
[4] = 24 h, 10 µM, compound concentration 10 uM
[5] = 48 h, 1 µM, compound concentration 1 uM
[6] = 48 h, 10 µM, compound concentration 10 uM
[7] = 12 h, 1 µM, compound concentration 1 uM
[8] = 12 h, 10 µM, compound concentration 10 uM

Structure (SMILES): COc1ccc2cc(S(=O)(=O)N[C@H](CC(=O)N[C@H](Cc3ccc(CN4[C@H](C)CCC[C@@H]4C)cc3)C(=O)N(C)C(C)C)c3ccc4c(c3)OCO4)ccc2c1.Cl
- Population Mitotic Cells (%) [1, 3]: 47% and 43%
- Population Normal (%) [1, 3]: 93% and 90%
- Population Pyknosed Nuclei (%) [1, 3]: 7% and 10%
- Population Tubulin-Different-Phenotype (%) [1, 3]: 74% and 73%
- Total Cell Count [1, 3]: 766 and 588
- Population Apoptotic (%) [1, 4]: 80% and 69%
- Population Fragmented Nuclei (%) [1, 4]: 2% and 5%
- Population Healthy Nuclei (%) [1, 4]: 76% and 75%
- Population Hoechst High Intensity Objects (%) [1, 4]: 10% and 15%
- Population Membrane Permeable-Phenotype (%) [1, 4]: 1% and 2%
- Population Mitochondria Different-Phenotype (%) [1, 4]: 88% and 86%
- Population Mitotic Cells (%) [1, 4]: 19% and 30%
- Population Normal (%) [1, 4]: 89% and 84%
- Population Pyknosed Nuclei (%) [1, 4]: 20% and 19%
- Population Tubulin-Different-Phenotype (%) [1, 4]: 78% and 75%
- Total Cell Count [1, 4]: 417 and 393
- Population Apoptotic (%) [1, 5]: 18% and 44%
- Population Fragmented Nuclei (%) [1, 5]: 10% and 8%
- Population Healthy Nuclei (%) [1, 5]: 84% and 85%
- Population Hoechst High Intensity Objects (%) [1, 5]: 8% and 9%
- Population Membrane Permeable-Phenotype (%) [1, 5]: 6% and 3%
- Population Mitochondria Different-Phenotype (%) [1, 5]: 5% and 4%
- Population Mitotic Cells (%) [1, 5]: 81% and 55%
- Population Normal (%) [1, 5]: 91% and 90%
- Population Pyknosed Nuclei (%) [1, 5]: 4% and 6%
- Population Tubulin-Different-Phenotype (%) [1, 5]: 44% and 41%
- Total Cell Count [1, 5]: 1592 and 1105
- Population Apoptotic (%) [1, 6]: 88% and 78%
- Population Fragmented Nuclei (%) [1, 6]: 6% and 9%
- Population Healthy Nuclei (%) [1, 6]: 81% and 80%
- Population Hoechst High Intensity Objects (%) [1, 6]: 14% and 17%
- Population Membrane Permeable-Phenotype (%) [1, 6]: 2% and 3%
- Population Mitochondria Different-Phenotype (%) [1, 6]: 78% and 79%
- Population Mitotic Cells (%) [1, 6]: 12% and 21%
- Population Normal (%) [1, 6]: 85% and 82%
- Population Pyknosed Nuclei (%) [1, 6]: 11% and 10%
- Population Tubulin-Different-Phenotype (%) [1, 6]: 84% and 87%
- Total Cell Count [1, 6]: 498 and 427
- Population Apoptotic (%) [2, 7]: 20% and 30%
- Population Fragmented Nuclei (%) [2, 7]: 8% and 4%
- Population Healthy Nuclei (%) [2, 7]: 76% and 85%
- Population Hoechst High Intensity Objects (%) [2, 7]: 2% and 0%
- Population Membrane Permeable-Phenotype (%) [2, 7]: 11% and 14%
- Population Mitochondria Different-Phenotype (%) [2, 7]: 7% and 20%
- Population Mitotic Cells (%) [2, 7]: 80% and 69%
- Population Normal (%) [2, 7]: 97% and 99%
- Population Pyknosed Nuclei (%) [2, 7]: 14% and 10%
- Population Tubulin-Different-Phenotype (%) [2, 7]: 30% and 45%
- Population Apoptotic (%) [2, 8]: 100% and 66%
- Population Healthy Nuclei (%) [2, 8]: 50% and 75%
- Population Hoechst High Intensity Objects (%) [2, 8]: 3% and 0%
- Population Membrane Permeable-Phenotype (%) [2, 8]: 81% and 37%
- Population Mitochondria Different-Phenotype (%) [2, 8]: 81% and 58%
- Population Normal (%) [2, 8]: 96% and 100%
- Population Pyknosed Nuclei (%) [2, 8]: 18% and 21%
- Population Tubulin-Different-Phenotype (%) [2, 8]: 93% and 100%
- Population Apoptotic (%) [2, 3]: 50%
- Population Fragmented Nuclei (%) [2, 3]: 5% and 6%
- Population Healthy Nuclei (%) [2, 3]: 79% and 73%
- Population Hoechst High Intensity Objects (%) [2, 3]: 2% and 0%
- Population Membrane Permeable-Phenotype (%) [2, 3]: 3% and 11%
- Population Mitochondria Different-Phenotype (%) [2, 3]: 12% and 21%
- Population Mitotic Cells (%) [2, 3]: 50% and 49%
- Population Normal (%) [2, 3]: 97% and 99%
- Population Pyknosed Nuclei (%) [2, 3]: 15% and 19%
- Population Tubulin-Different-Phenotype (%) [2, 3]: 32% and 42%
- Population Apoptotic (%) [2, 4]: 72% and 81%
- Population Fragmented Nuclei (%) [2, 4]: 21% and 7%
- Population Healthy Nuclei (%) [2, 4]: 43% and 62%
- Population Hoechst High Intensity Objects (%) [2, 4]: 3% and 0%
- Population Membrane Permeable-Phenotype (%) [2, 4]: 92% and 74%
- Population Mitochondria Different-Phenotype (%) [2, 4]: 71% and 61%
- Population Mitotic Cells (%) [2, 4]: 27% and 18%
- Population Normal (%) [2, 4]: 96% and 100%
- Population Pyknosed Nuclei (%) [2, 4]: 34% and 30%
- Population Tubulin-Different-Phenotype (%) [2, 4]: 100% and 98%
- Population Apoptotic (%) [2, 5]: 76% and 84%
- Population Fragmented Nuclei (%) [2, 5]: 18% and 7%
- Population Healthy Nuclei (%) [2, 5]: 60% and 74%
- Population Hoechst High Intensity Objects (%) [2, 5]: 0%
- Population Membrane Permeable-Phenotype (%) [2, 5]: 7% and 13%
- Population Mitochondria Different-Phenotype (%) [2, 5]: 10% and 18%
- Population Mitotic Cells (%) [2, 5]: 23% and 15%
- Population Normal (%) [2, 5]: 100% and 99%
- Population Pyknosed Nuclei (%) [2, 5]: 20% and 17%
- Population Tubulin-Different-Phenotype (%) [2, 5]: 25% and 32%
- Population Apoptotic (%) [2, 6]: 100% and 95%
- Population Healthy Nuclei (%) [2, 6]: 22% and 42%
- Population Hoechst High Intensity Objects (%) [2, 6]: 0%
- Population Membrane Permeable-Phenotype (%) [2, 6]: 83% and 85%
- Population Mitochondria Different-Phenotype (%) [2, 6]: 50% and 70%
- Population Mitotic Cells (%) [2, 6]: 0% and 4%
- Population Normal (%) [2, 6]: 100%
- Population Pyknosed Nuclei (%) [2, 6]: 40% and 51%
- Population Tubulin-Different-Phenotype (%) [2, 6]: 83% and 99%
